# Source: PubChem BioAssay (several laboratories)
# Rows were chosen to be rich in hits. Some 1.6% of all compounds tested hit in one or more screens of this group.
# ARFGAP1 inh = inhibitors of rat ARFGAP1 | inhibition, % at 16.5 µM | Q62848 | Arfgap1-stimulated ARF1 GTP hydrolysis, GDP FP detection | hit rate 0.26% among 360,000;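 active = inhibition above a per-plate limit, mean inhibition of low control wells plus 3 SD, cut at about 25% in these data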
#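 Assay system: Rat Arfgap1 GAP domain (His6, aa 1-136), purified enzyme | Buffer or medium: HEPES 25 mM pH 7.5, NaCl 150 mM, MgCl2, DTT | Schedule: GTP hydrolysis reaction 2 h at 25 °C | Signal: FP of antibody-bound GDP Alexa 633 tracer, ex 620/em 688 nm | Measure: Percent inhibition of Arfgap1-stimulated GTP hydrolysis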
# ASAP1 inh = inhibitors of human ASAP1 ArfGAP activity. Q9ULH1. inhibition, % at 16.5 µM. hit rate 0.19% among 360,000. ASAP1-stimulated ARF1 GTP hydrolysis, GDP FP detection; in the data active = inhibition above about 25%
# Neddylation inh = blocks human cullin neddylation; P61081+Q13564; TR-FRET cullin neddylation, biochemical; inhibition, % at 25 µM; hit rate 0.58% among 360,000; in the data active = inhibition above about 36%
# Target sequence (P61081 whole entry, looked up): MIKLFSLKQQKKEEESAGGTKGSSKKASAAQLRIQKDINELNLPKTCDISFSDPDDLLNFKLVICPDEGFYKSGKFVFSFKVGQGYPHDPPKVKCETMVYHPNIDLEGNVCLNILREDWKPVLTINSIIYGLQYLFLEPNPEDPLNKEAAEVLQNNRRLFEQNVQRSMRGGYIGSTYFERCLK
# Target sequence (Q13564 whole entry, looked up): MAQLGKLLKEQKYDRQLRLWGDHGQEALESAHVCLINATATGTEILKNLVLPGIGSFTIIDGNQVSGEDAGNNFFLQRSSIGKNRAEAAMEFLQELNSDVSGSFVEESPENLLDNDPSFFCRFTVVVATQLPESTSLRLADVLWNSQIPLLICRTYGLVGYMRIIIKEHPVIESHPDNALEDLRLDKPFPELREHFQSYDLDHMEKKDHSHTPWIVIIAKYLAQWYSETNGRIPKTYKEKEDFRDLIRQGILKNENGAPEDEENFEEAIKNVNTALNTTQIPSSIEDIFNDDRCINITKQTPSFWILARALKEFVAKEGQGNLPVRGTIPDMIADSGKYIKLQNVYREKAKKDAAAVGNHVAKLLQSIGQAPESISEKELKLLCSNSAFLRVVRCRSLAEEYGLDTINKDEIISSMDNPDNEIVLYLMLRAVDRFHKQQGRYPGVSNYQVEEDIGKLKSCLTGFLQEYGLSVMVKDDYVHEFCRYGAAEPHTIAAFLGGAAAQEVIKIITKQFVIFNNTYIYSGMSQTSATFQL
# Cardio protect = myocardial damage modulation in H9c2 cells; hit rate 0.63% among 360,000; H9c2 cardiomyocytes, H2O2 injury protection, ATPLite, 2 h; protection from H2O2 cell death, % at 20 µM;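 active = compounds giving at least 50% protection of heart cells from peroxide-induced death in the single-dose screen, raw or plate-pattern-corrected value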
# Hits are given with their value; – = inactive; · = not tested or not shown; + = active, no number.
SMILES,ARFGAP1 inh,ASAP1 inh,Neddylation inh,Cardio protect
O=C(O)c1ccccc1/C=N/NC(=O)c1cc(-c2ccco2)nc2ccccc12,–,–,49,–
CCCCC(CCCC)=N/N=C/c1c(O)n(CC)c2cc(C3=NNC(=O)CC3)ccc12,–,–,–,–
O=C(NNC(=O)c1cccnc1SCc1cccc([N+](=O)[O-])c1)c1ccccn1,–,–,–,83
O=C(/C=C(\O)c1ccccc1)C(=O)NNC(=O)c1ccccc1[N+](=O)[O-],–,–,–,–
Nc1[nH]c(C(=O)c2ccccc2)c(-c2cccc3ccccc23)c1C(=O)c1ccc(Br)cc1,–,–,·,·
C#CCNC[C@@H]1CSCCS(=O)(=O)N1,–,–,·,·
Cc1ccc2c(c1)c(C)cc[n+]2Cc1ccccc1,–,–,–,–
O=C1NN(c2ccccc2)C(=O)/C1=C/c1ccc(-c2ccc(Cl)c(C(=O)O)c2)o1,–,–,–,–
CCOC(=O)Cc1csc(NC(=O)NC2(C(F)(F)F)Oc3ccccc3O2)n1,–,–,–,50
Cc1[nH]n2c(=O)cc(C(C)C)nc2c1-c1ccccc1,–,–,·,–
Cc1cccc(C)c1OCCn1nc(C(=O)O)c2ccccc2c1=O,–,–,–,57
O=C(CNC(=O)C1COc2ccccc2O1)N/N=C\c1cccc(O)c1 (stereo not drawn),–,–,–,–
O=C(Cn1[nH]c(=O)c2ccccc2c1=O)OCC(=O)N1CCCc2ccccc21,–,–,–,85.6
CN(C(=O)c1sc2nc(N3CCOCC3)c3c(c2c1N)CCCC3)c1ccccc1,–,–,–,61
CCOC(=O)Cn1nnnc1C(CC)N(Cc1cccs1)Cc1cc2cc(C)ccc2[nH]c1=O (stereo not drawn),–,–,–,–
Cc1ccc(-c2csc(N3CCC[C@@H]3C(=O)NCCn3c(-c4ccncc4)nc4ccccc43)n2)cc1,–,–,–,69
Cn1c(=O)c2ccccc2n(C)c1=O,–,–,·,·
Fc1ccc(CSc2ccc3nnc(-c4cccnc4)n3n2)cc1,–,–,–,80
CCN(CC)C(=O)CNC(=O)c1nn(-c2ccc(OC)c(Cl)c2)c(=O)c2ccccc12,–,–,–,–
N#Cc1cccc2c1-c1ccccc1/C2=N/NC(N)=O,·,·,–,56
CC(=O)Nc1ccc(S(=O)(=O)N(Cc2ccco2)Cc2cc3ccccc3[nH]c2=O)cc1,–,–,–,58
N=C(N)c1ccc(N=Nc2c(O)ccc3c2[nH]c2ccccc23)cc1,+,175,–,–
Cc1sc2nc(NCCO)[nH]c(=O)c2c1C,–,–,–,72
COC(=O)C1=C(C)N(Cc2cccc(C(F)(F)F)c2)C(=NCc2ccc3c(c2)OCO3)NC1CCc1ccccc1 (stereo not drawn),–,–,·,·
COc1cc(NC(=O)C2(C)CCCN2C(=O)C(C)C)cc(OC)c1OC (stereo not drawn),–,–,–,–
SMILES,ARFGAP1 inh,ASAP1 inh,Neddylation inh,Cardio protect
O=C(CSc1cccc2cccnc12)N/N=C/c1ccc(O)cc1,–,–,–,–
Cc1ccc2cc(C3C(C#N)=C(N)Oc4c3ccc3cccnc43)c(=O)[nH]c2c1 (stereo not drawn),·,·,–,70
CCOC(=O)N1CCC(c2cc(=O)n3[nH]ccc3n2)CC1,–,–,41,–
O=C(Cn1[nH]c(=O)c2ccccc2c1=O)OCC(=O)N1CCc2ccccc2C1,–,–,–,90.0
COc1cccc(-c2nnc3sc(-c4ccccc4)nn23)c1,–,–,–,–
Cc1cc(C(=O)N/N=C\c2cc(C(C)(C)C)ccc2O)n[nH]1,·,·,–,61.5
CCCCOCC1CN(CCCC)S(=O)(=O)c2c(Oc3ccc(SC)c(C)c3)cccc2O1 (stereo not drawn),–,–,·,·
O=C(/C=C/c1ccco1)NCC(=O)N/N=C/c1ccccc1[N+](=O)[O-],–,–,–,–
COc1cc(NC(=O)c2ccccc2Cl)ccc1NC(=O)c1cccs1,–,–,–,–
COc1cc2cc(CN(Cc3nnnn3Cc3ccco3)C3CCCCC3)c(=O)[nH]c2cc1OC,–,–,·,–
CC1(C)Oc2cc3oc(=O)ccc3cc2C[C@@H]1O,–,–,52,–
CCCCC(=O)NC(c1ccc(C(C)C)cc1)c1ccc2cccnc2c1O (stereo not drawn),–,–,–,51
COc1ccc(-c2csc(C(O)c3ccc(F)c(F)c3)n2)cc1 (stereo not drawn),–,–,–,–
O=C(Cc1c[nH]c2ccccc12)Nc1ccc(Nc2ccncc2)cc1,–,–,·,·
Cc1cc(=O)oc2cc(OCc3c(F)cccc3Cl)ccc12,–,–,·,·
Cc1[nH]n2c(=O)c3c(nc2c1-c1ccccc1)CCC3,–,–,–,–
O=C(Nc1nc(-c2ccccn2)cs1)c1cc(S(=O)(=O)N2CCOCC2)ccc1F,–,–,–,59.1
COc1cc(-c2cc(C(=O)Nc3cccc(C(C)=O)c3)c3ccccc3n2)cc(OC)c1OC,–,–,·,55
O=C(Nc1ccc(F)cc1)C(c1cccc(F)c1)N1CCN(Cc2c(F)cccc2Cl)CC1 (stereo not drawn),–,–,–,·
Cc1ccc2cc(CN(Cc3ccc4c(c3)OCO4)Cc3nnnn3Cc3ccco3)c(=O)[nH]c2c1C,–,–,–,–
COc1cc(NC(=O)c2cccnc2)c(Cl)cc1NC(=O)c1ccc(Cl)cc1,–,–,·,–
O=C(NCc1ccccc1)[C@@H]1CCCN1C(=O)[C@H]1CCCN1C(=O)c1ccc(OC(F)(F)F)cc1,–,–,·,·
COc1c(O)cccc1/C=N/NC(=O)Cn1ccnc1C,–,–,–,57.0
COc1cccc2cc(-c3cc(=O)oc4ccc(OCC(C)=O)cc34)oc12,–,–,–,63
CCCn1c(SCC(=O)N(C)C2CCCCC2)n[nH]c1=O,–,–,–,–
SMILES,ARFGAP1 inh,ASAP1 inh,Neddylation inh,Cardio protect
COC(=O)[C@]12C[C@H](CC(=O)NCCCN3CCCC3=O)C(=O)N(Cc3ccccc3)C1=C[C@H](C(C)(C)C)O[C@@H]2C,–,–,·,·
C=CCN1C(=O)/C(=C2\SC(N3CCOCC3)=NC2=O)c2cc(Br)ccc21,–,–,–,76
O=C(O)c1ccc(-c2ccc(-c3ccccc3)cc2)s1,·,·,51,–
Cc1cccc(C)c1OCc1nnc(SCC(=O)O)n1-c1c(C)cccc1C,–,–,·,·
COC(=O)[C@H](Cc1ccccc1)N1C[C@@H](N2CCC[C@H]2C)CS1(=O)=O,–,–,·,·
O=C(Oc1cccc2c(=O)[nH]ccc12)c1ccccc1,–,–,–,80
CCCOn1c(OCC(C)C)nc2ccccc2c1=O,–,–,–,–
O=C(CCc1c[nH]c2ccccc12)Nc1ccc(Oc2cccnc2)cc1,–,–,·,·
CC(=O)c1ccc(-c2cnc3c(NC=O)cc(-c4cccc(C(=O)N(C)C)c4)cn23)cc1,–,–,–,76
COc1cc2c(C(=O)NCc3ccccn3)cn(CC(C)C)c(=O)c2cc1OC,–,–,–,53.8
Cc1c(C#N)c(N)nc2c3c(sc12)NC(=O)CC3c1ccc(Cl)cc1 (stereo not drawn),–,–,–,50
CCN(CC)c1cc(C)c2cc(NC(=O)c3cccs3)ccc2n1,–,–,–,–
